Converted amounts (≈) assume the structure as drawn. Structures can show the parent of a compound that is named as a salt.
Legend:
KB = experiment: Cytotoxicity against human KB cells by colorimetric method; format: functional, cell-based
[1] = system: Mycobacterium tuberculosis; experiment: Antimycobacterial activity against Mycobacterium tuberculosis H37Ra by microplate alamar blue assay; format: functional
Procedure, shortened: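 M. tuberculosis H37Ra tested by microplate Alamar Blue assay, value reported as MIC. Isoniazid and kanamycin sulfate as reference compounds.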

[2] = Cytotoxicity against human BC1 cells by colorimetric method; format: functional, cell-based
Procedure, shortened: (§1)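 Colorimetric cytotoxicity assay following Skehan and co-workers. Cells: BC-1 (human breast cancer) and NCI-H187 (human small cell lung cancer). IC50 values reported in μM. Ellipticine served as the standard positive control.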

NCI-H187 = experiment: Cytotoxicity against human NCI-H187 cells by colorimetric method; format: functional, cell-based; procedure, shortened: as §1
Plasmodium falciparum = experiment: Antimalarial activity against multidrug-resistant Plasmodium falciparum K1 by [3H]hypoxanthine uptake; format: functional, organism-based
Procedure, shortened: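 P. falciparum K1 kept in continuous culture; in vitro microculture radioisotope method. IC50 taken as the concentration giving 50% reduction in parasite growth, read as uptake of [3H]hypoxanthine. Dihydroartemisinin as positive control.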

Work on `CCCC(=O)CC/C=C/[C@H](O)[C@@H]1O[C@H]1CO` yielded an IC50 (KB) of over 30.3 µM, an MIC [1] of over 303 µM and an IC50 [2] of over 30.3 µM. It also gave an IC50 (NCI-H187) of over 30.3 µM and an IC50 (Plasmodium falciparum) of over 30.3 µM.
`CC(O)CCC/C=C/C(O)C(O)/C=C/c1c(CC(O)C(C)(C)O)ccc(O)c1C=O` (stereo unspecified) gave an IC50 (KB) of over 47.3 µM, an MIC [1] of 474 µM (≈ 200 µg/mL) and an IC50 [2] of over 47.3 µM. For the same compound, the IC50 (NCI-H187) was over 47.3 µM and the IC50 (Plasmodium falciparum) was over 47.3 µM.
Work on `C/C=C/C(C=O)=C\C=C\C(O)C(O)[C@@H]1O[C@H]1CO` (relative stereo) yielded an IC50 (KB) of over 78.7 µM, an MIC [1] of over 787 µM and an IC50 [2] of over 78.7 µM. It also gave an IC50 (NCI-H187) of over 78.7 µM and an IC50 (Plasmodium falciparum) of over 78.7 µM.
Compound `C/C=C(\C)C(=O)C(C)C(O)C(C)C(=O)O[C@H]1C=COC=C2C[C@@]3(SC)C(=O)N4[C@H]5C(=CC=C[C@@H]5O)[C@@H](O)[C@@]4(SC)C(=O)N3[C@@H]21` (stereo partly specified) has an IC50 (KB) of over 30.9 µM, an MIC [1] of 155 µM (≈ 100 µg/mL) and an IC50 [2] of 29.2 µM. For the same compound, the IC50 (NCI-H187) was 22.9 µM and the IC50 (Plasmodium falciparum) was over 30.9 µM.
Compound `NNC(=O)c1ccncc1` [ISONIAZID] has an MIC [1] of 0.29 µM (≈ 0.0398 µg/mL).
With `CCCCC/C=C/C(O)C(O)/C=C/c1c(CC(O)C(C)(C)O)ccc(O)c1CO` (stereo unspecified) the IC50 (KB) was over 49 µM, the MIC [1] was 245 µM (≈ 100 µg/mL) and the IC50 [2] was over 49 µM. The IC50 (NCI-H187) was over 49 µM and the IC50 (Plasmodium falciparum) was over 49 µM.
`NC[C@H]1O[C@H](O[C@H]2[C@H](O)[C@@H](O[C@H]3O[C@H](CO)[C@@H](O)[C@H](N)[C@H]3O)[C@H](N)C[C@@H]2N)[C@H](O)[C@@H](O)[C@@H]1O` [KANAMYCIN SULFATE] showed an MIC [1] of 3.43 µM.
`C/C=C(\C)C(=O)C(C)C(O)C(C)C(=O)O[C@H]1C=COC=C2C[C@@]3(SC)C(=O)N4c5c(O)cccc5[C@@H](O)[C@@]4(SC)C(=O)N3[C@@H]21` (stereo partly specified) showed an IC50 (KB) of over 31 µM, an MIC [1] of 1.24 µM (≈ 0.8 µg/mL) and an IC50 [2] of over 31 µM. The IC50 (NCI-H187) was 20.3 µM and the IC50 (Plasmodium falciparum) was 2.95 µM.
For `CS[C@@]12CC3=CC=C[C@H](O)[C@H]3N1C(=O)[C@]1(SC)CC3=COC=C[C@H](O)[C@H]3N1C2=O`, the IC50 (KB) was over 46 µM, the MIC [1] was 7.14 µM (≈ 3.1 µg/mL) and the IC50 [2] was over 46 µM. For the same compound, the IC50 (NCI-H187) was over 46 µM and the IC50 (Plasmodium falciparum) was over 46 µM.
`O=C1c2c(O)cccc2[C@H](O)[C@H](O)[C@H]1O` showed an IC50 (KB) of over 95.2 µM, an MIC [1] of 952 µM (≈ 200 µg/mL) and an IC50 [2] of over 95.2 µM. The IC50 (NCI-H187) was 56.6 µM and the IC50 (Plasmodium falciparum) was over 95.2 µM.
For `C[C@H]1[C@@H](O)O[C@@H]2O[C@@]3(C)CC[C@H]4[C@H](C)CC[C@@H]1[C@@]24OO3` [ARTENIMOL], the IC50 (Plasmodium falciparum) was 0.004 µM.
`Cc1c2ccncc2c(C)c2c1[nH]c1ccccc12` [ELLIPTECINE] gave an IC50 (KB) of 5.41 µM, an IC50 [2] of 5.93 µM and an IC50 (NCI-H187) of 1.59 µM.

From ChEMBL document CHEMBL1158073, “Bioactive compounds from the seed fungus Menisporopsis theobromae BCC 3975” (J Nat Prod, 2006)
